Results gathered from unrelated publications.
Target: Testis-specific serine/threonine-protein kinase 3 (TSSK3, Homo sapiens, UniProt Q96PN8)
Residues used in one study (Q96PN8 1-268): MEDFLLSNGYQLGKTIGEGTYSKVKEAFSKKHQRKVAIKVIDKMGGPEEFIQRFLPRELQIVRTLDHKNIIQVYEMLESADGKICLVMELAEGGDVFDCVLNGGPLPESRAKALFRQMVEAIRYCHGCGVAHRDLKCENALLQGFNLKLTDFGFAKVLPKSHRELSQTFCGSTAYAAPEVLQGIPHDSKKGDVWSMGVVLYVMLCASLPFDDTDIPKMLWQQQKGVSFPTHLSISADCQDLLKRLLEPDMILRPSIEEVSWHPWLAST

| Structure (SMILES) | test | conditions | remaining binding [%] |
| --- | --- | --- | --- |
| Nc1c(C(=O)NCc2ccc(C(=O)NCCCC3CCCCC3)cc2)cnn1-c1ccccc1 | cell-free assay, competition with immobilised ligand | 0.1 µM | 100 |
| O=C(c1ccc(Nc2ncc(Cl)c(-c3cc4ccccc4s3)n2)cc1)N1CCC(N2CCCC2)CC1 | binding, competition with immobilised ligand | 1 µM | 85 |
| Nc1ncc2c(n1)-c1c([nH]c3ccc(C#CC4CC4)cc13)CCCC2 | binding, competition with immobilised ligand | 1 µM | 70 |
| O=C(c1ccc(Nc2ncc(Cl)c(-c3ccc(Cl)s3)n2)cc1)N1CCC(N2CCCC2)CC1 | binding, competition with immobilised ligand | 1 µM | 100 |
| COc1ccnn2ncc(-c3ccnc(N(C)C)n3)c12 | binding | 1 µM | 100 |
| C=CC(=O)N1CCC(C(=O)NCC(=O)N2CCN(c3nc(-c4cnc(N)nc4C(F)F)nc(N4CCOCC4)n3)CC2)CC1 | binding, competition with immobilised ligand | 1 µM | 100 |
| C[C@H]1CCN(c2nccc(-c3cnn4ncccc34)n2)C1 | binding | 1 µM | 92 |
| CCCCN(CCCC)C(=O)CN1C[C@H](c2cc(OC)c3c(c2)OCO3)[C@@H](C(=O)O)[C@@H]1CC(C)(C)CCC | cell-free assay, competition with immobilised ligand | 1 µM | 100 |
| CNC(=O)[C@@H]1CC[C@@H](n2c(-c3ccc4cnccc4c3)nc3ccc(C(=O)NCc4cccc(C(N)=O)c4)cc32)C1 | binding, competition with immobilised ligand | 1 µM | 100 |
| CN(C)c1nccc(-c2cnc3ncccn23)n1 | binding | 1 µM | 90 |
| COc1cc(-c2cn(C3CCc4c(F)cccc4N(CC(F)(F)F)C3=O)nn2)ccc1-n1cnc(C)c1 (stereo not drawn) | cell-free assay, competition with immobilised ligand | 1 µM | 97 |
| c1cnn2ncc(-c3ccnc(N4CCC45COC5)n3)c2c1 | binding | 1 µM | 98 |
| O=C(NCCCN1CCOCC1)c1ccc(Nc2nccc(-c3cc4ccccc4s3)n2)cc1 | binding, competition with immobilised ligand | 1 µM | 79 |
| N[C@H]1CCN(c2nccc(-c3cnn4ncccc34)n2)C1 | binding | 1 µM | 88 |
| Cc1c(NC(=O)c2cc(C(N)=O)nc3cc(F)ccc23)c(C(F)(F)F)nn1Cc1ccc(C(C)(C)C)cc1 | cell-free assay, competition with immobilised ligand | 1 µM | 100 |
| CN(C)c1nccc(-c2cnn3ncccc23)n1 | binding | 1 µM | 100 |
| C[C@@H](c1ccc(-n2cnc3c(N)ncnc32)cc1)N1CCc2nn(C)c(Cc3ccccc3)c2C1=O | binding, competition with immobilised ligand | 0.1 µM | 70 |
| C[C@@]1(Cc2ccc(C#N)cc2)C(=O)N(c2cc(Cl)cc(Cl)c2)c2ncc(C(=O)NC3(c4nc(C5CCC5)no4)CC3)n21 | cell-free assay, competition with immobilised ligand | 1 µM | 100 |
| COc1cnc(Nc2cccc(S(N)(=O)=O)c2)nc1N1CCN(c2ccccc2)CC1 | binding, competition with immobilised ligand | 1 µM | 97 |
| CNC(=O)Nc1ccc2c(c1)[C@@]1(CC2)OC(=O)N(CC(=O)N(Cc2ccc(F)cc2)[C@@H](C)C(F)(F)F)C1=O | cell-free assay, competition with immobilised ligand | 1 µM | 100 |
| O=C(Nc1c[nH]nc1C(=O)NC1CCNCC1)c1cc(F)cc(F)c1 | binding, competition with immobilised ligand | 1 µM | 100 |
